Five compounds from ChEMBL document CHEMBL2016497, “Analogs of the RSK inhibitor SL0101: optimization of in vitro biological stability” (Bioorg Med Chem Lett, 2012) can be followed below.

Activity calls are given as the source filed them. The calls are words filed in the database; no cut-off is given here.

Series [1] can be described thus: Solubility of the compound. It counts as physicochemical.
For series [2], the system named is MCF7. Description: Down regulation of cyclin D1 level in human MCF7 cells at 100 uM at 96 hrs by immunoblotting analysis relative to control. It counts as functional, cell-based. A digest of the protocol:
(§1)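 MCF7 cells treated at 100 μM; at each time point cells were lysed and lysates immunoblotted for cyclin D1 versus control, each compound analyzed on a single membrane.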
(In general: Immunoblotting shows a protein as a band on a membrane.)

Series [3] relates to MCF7. Description: Antiproliferative activity against human MCF7 cells at 100 uM after 96 hrs by CellTiter-GloTM assay. In kind it is functional, cell-based. A digest of the protocol: (§2)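 Stability time course: MCF7 cells given inhibitor (100μM) at plating (time 0); percentage of growth measured at set time points versus vehicle. n=3 in quadruplicate.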
(In general: Cellular ATP, detected with luciferase, serves as a proxy for viable cell number.)

A further series deals with MCF-10A. Description: Antiproliferative activity against human MCF10A cells at 50 uM after 48 hrs by CellTiter-GloTM assay. It counts as cell-based. A digest of the protocol: (§3)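 MCF-10A and MCF7 cells exposed to inhibitor at 50 μM; growth compared with vehicle. n=3 in quadruplicate.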
Series [4] has as its system MCF7. Briefly: Antiproliferative activity against human MCF7 cells at 100 uM after 144 hrs by CellTiter-GloTM assay. In kind it is functional, cell-based. A digest of the protocol:
as §2

In series [5] the test system is MCF7. Description: Antiproliferative activity against human MCF7 cells after 48 hrs by CellTiter-GloTM assay. In kind it is functional, cell-based. The note with it: MCF7, 48 h.
Series [6] concerns MCF7. Description: Antiproliferative activity against human MCF7 cells at 100 uM after 48 hrs by CellTiter-GloTM assay. It counts as functional, cell-based. In short, it runs like this: as §2
Series [7] deals with MCF7. Description: Antiproliferative activity against human MCF7 cells at 50 uM after 48 hrs by CellTiter-GloTM assay. It counts as functional, cell-based. In short, it runs like this: as §3
In series [8] the test system is MCF7. Briefly: Down regulation of cyclin D1 level in human MCF7 cells at 100 uM at 48 hrs by immunoblotting analysis relative to control. It counts as functional, cell-based. In short, it runs like this: as §1
Series [9] deals with Ribosomal protein S6 kinase alpha-3 (Homo sapiens, UniProt P51812). Description: Inhibition of His-tagged RSK2 expressed in Sf9 cells using ERalpha-Ser167 RLASTND as substrate after 120 mins by chemiluminescence assay.
Sequence of Ribosomal protein S6 kinase alpha-3 (P51812 whole entry): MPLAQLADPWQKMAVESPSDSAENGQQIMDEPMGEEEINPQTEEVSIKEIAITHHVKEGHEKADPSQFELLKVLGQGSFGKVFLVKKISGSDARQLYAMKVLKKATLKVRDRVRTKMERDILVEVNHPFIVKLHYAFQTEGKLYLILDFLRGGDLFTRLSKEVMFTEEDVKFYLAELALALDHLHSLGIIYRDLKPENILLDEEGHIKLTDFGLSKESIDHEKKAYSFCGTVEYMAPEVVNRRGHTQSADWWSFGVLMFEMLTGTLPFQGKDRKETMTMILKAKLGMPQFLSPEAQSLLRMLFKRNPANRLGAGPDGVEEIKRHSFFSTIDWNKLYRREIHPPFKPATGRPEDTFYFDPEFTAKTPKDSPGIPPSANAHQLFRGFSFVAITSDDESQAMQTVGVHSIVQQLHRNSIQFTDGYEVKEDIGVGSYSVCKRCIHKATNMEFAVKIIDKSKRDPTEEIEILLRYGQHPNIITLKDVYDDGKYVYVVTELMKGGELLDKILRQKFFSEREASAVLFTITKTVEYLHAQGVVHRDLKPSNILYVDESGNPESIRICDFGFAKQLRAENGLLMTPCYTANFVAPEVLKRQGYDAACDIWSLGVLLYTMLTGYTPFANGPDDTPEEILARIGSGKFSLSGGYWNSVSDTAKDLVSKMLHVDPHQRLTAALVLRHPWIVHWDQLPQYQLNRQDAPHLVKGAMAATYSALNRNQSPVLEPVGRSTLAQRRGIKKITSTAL

Regarding `C[C@@H]1O[C@@H](Oc2c(-c3ccc(O)cc3)oc3cc(O)cc(O)c3c2=O)[C@H](O)[C@H](OC(=O)N(C)C)[C@H]1OC(=O)N(C)C`, the solubility entry in series [1] was “Insoluble”.
Consider `CC(=O)O[C@@H]1[C@@H](OC(C)=O)[C@@H](O)[C@H](Oc2c(-c3ccc(O)cc3)oc3cc(O)cc(O)c3c2=O)O[C@H]1C`, for which the outcome in the series on MCF7 [2], with MCF7 [3] and in the series on MCF7 [4] was inactive. Moreover, the Activity result in the series with MCF-10A was “Non-toxic”. Moreover, in the series on MCF7 [5], half-maximal inhibition (IC50) required 45.6 µM. Besides, the result in the series on MCF7 [6], with MCF7 [7] and in the series on MCF7 [8] was Active.
Regarding `CC(=O)CO[C@@H]1[C@@H](OCC(C)=O)[C@@H](O)[C@H](Oc2c(-c3ccc(O)cc3)oc3cc(O)cc(O)c3c2=O)O[C@H]1C`, the IC50 was determined as 0.252 µM in [9] and 34.1 µM in the series with MCF7 [5]. The result in the series with MCF7 [3], with MCF7 [4] and in the series on MCF7 [6] was inactive.
With `C[C@@H]1O[C@@H](Oc2c(-c3ccc(O)cc3)oc3cc(O)cc(O)c3c2=O)[C@H](O)[C@H](OC(=O)N2CCCC2)[C@H]1OC(=O)N1CCCC1`, in series [1], the solubility entry was “Insoluble”.
Still for that read-out and setting: with `C[C@@H]1O[C@@H](Oc2c(-c3ccc(O)cc3)oc3cc(O)cc(O)c3c2=O)[C@H](O)[C@H](OC(=O)N2CCOCC2)[C@H]1OC(=O)N1CCOCC1` the entry was “soluble”.

As usually defined, the IC50 is the concentration that gives 50% inhibition. Lower therefore signals greater potency.
